Most compounds without a hit are left out; they make up all but 4.5% or so of the library.
STAT1 activator – STAT1 signaling activators, primary screen, cell-based, HTS, luciferase reporter; 200,000 tested, 2.6% active; NIH 3T3 STAT1-luciferase reporter, IFN-gamma, luminescence; 100% = IFN-gamma alone, no compound; activation (% of control), % at 5.5 µM;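 active = activation above the screen-wide mean activation plus 3 SD, cut at about 130% in these data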;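 also: raw ratio to IFN-gamma control signal so 100% means no change and 0% no light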
NF-kB expr up – activators of NF-kB expression in neurons, primary screen, cell-based, HTS | human neuronal cells, NF-kB reporter expression; stronger effect = higher value | fold change at 12.5 µM | 190,000 tested, 1.6% active; in the data active = fold change above about 3.3
APP 5'UTR act – activators of APP 5'UTR luciferase reporter, primary screen, SH-SY5Y cells; SH-SY5Y APP 5'UTR luciferase reporter, luminescence; zero percent = DMSO vehicle wells; activation, % at 2 µM; 190,000 tested, 1% active;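 active = activation above a set limit, based on mean plus 3 SD of controls, cut at about 140% in these data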
MDM2 E3 inh – MDM2-luciferase reporter signal enhancers, primary screen, MDM2 E3 ligase inhibitor project, cell-based, luminescence, 1536-well; AID 1230, 2008; cell-based MDM2 ubiquitination luciferase reporter, 2 h; 0 = plate control, 100 = twice control, blank-subtracted; 210,000 tested, 0.11% active; signal enhancement, % at 5 µM;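 active = signal enhancement of 30% or more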;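 also: luminescence tracks abundance of the self-degrading MDM2-luciferase fusion protein; higher signal means inhibition of MDM2 E3 ligase activity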
Target sequence (Q00987 whole entry, looked up, the tested form may be a part): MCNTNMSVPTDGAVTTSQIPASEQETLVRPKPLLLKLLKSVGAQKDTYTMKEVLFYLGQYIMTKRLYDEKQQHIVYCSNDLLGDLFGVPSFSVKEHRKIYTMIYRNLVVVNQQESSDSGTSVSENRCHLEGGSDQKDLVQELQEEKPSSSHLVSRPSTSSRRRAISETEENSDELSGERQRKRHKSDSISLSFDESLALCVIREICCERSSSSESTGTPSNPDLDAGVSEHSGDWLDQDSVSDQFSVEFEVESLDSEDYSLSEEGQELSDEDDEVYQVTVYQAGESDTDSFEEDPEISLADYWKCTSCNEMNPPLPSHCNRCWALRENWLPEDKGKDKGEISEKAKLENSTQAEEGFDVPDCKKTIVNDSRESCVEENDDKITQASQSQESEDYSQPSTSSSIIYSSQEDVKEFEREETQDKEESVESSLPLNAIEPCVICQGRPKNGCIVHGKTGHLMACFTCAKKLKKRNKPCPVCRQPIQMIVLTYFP
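test system = mammalian cells stably expressing self-ubiquitinating, self-degrading MDM2 E3–luciferase fusion | quantity = 2000 cells/well | incubation = cell settling 4 h, compound treatment 2 h, both 37 °C | signal = luminescence with SteadyLite reagent, 15 min at room temperature | evaluation = % enhancement relative to plate controls after blank subtraction | benchmarks = plate controls and plate blanks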
AHR act – AHR activators, primary screen, cell-based, luminescence, luciferase reporter, human; Aryl hydrocarbon receptor (Homo sapiens), P35869; AHR-responsive luciferase reporter cells; activation, % at 5 µM; 320,000 tested, 2.5% active; in the data active = activation above about 47%;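 also: 0% = vehicle wells and 100% = reference agonist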
PERK inhibitor – block of dimerizer-induced PERK translation repression, primary screen, PERK inhibitor project, CHO PERK-DD cells, SEAP luminescence, HTS; Eukaryotic translation initiation factor 2-alpha kinase 3 (Homo sapiens), Q9NZJ5; 220,000 tested, 0.17% active; inhibition, % at 5.6 µM; CHO PERK-DD fusion, SEAP luminescence translation reporter;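 active = inhibition above the mean inhibition of all tested compounds plus 3 SD, set separately per screening campaign, cut at about 2.9% in these data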;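 also: PERK kinase domain activated by AP20187 dimerizer at 100 nM; 0% = DMSO with dimerizer and 100% = rapamycin at 8.4 µM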
The depositor's hits bear a star; nt = no result shown.

SMILES	STAT1 activator	NF-kB expr up	APP 5'UTR act	MDM2 E3 inh	AHR act	PERK inhibitor
O=C(N/N=C/c1c[nH]c2ccccc12)c1ccccc1	nt	nt	nt	nt	17	nt
NS(=O)(=O)c1cc(C(=O)OCC(=O)c2ccc3c(c2)OCCO3)ccc1Cl	120	9.8*	18	-13	-2	0
COc1c2ccoc2cc2oc(=O)ccc12	nt	nt	nt	nt	24	nt
COc1c2ccoc2c(OC[C@@H](O)C(C)(C)O)c2oc(=O)ccc12	104	1.2	12	nt	50*	0
COC(=O)c1c(-c2ccccc2Cl)noc1/C=C/N(C)C	95	1.3	-20	42*	-2	1
Cn1cccc1C(=O)C(=O)Nc1ccc(Cl)cc1	120	11*	186*	-62	-4	0
CNS(=O)(=O)c1cccc(C(=O)OCC(=O)Nc2ccc(-c3nc4ccc(C)cc4s3)cc2)c1	73	1	167*	-40	-11	1
CCC/C(O)=N\S(=O)(=O)c1ccc(N=NN(C)C)cc1	99	1.1	38	-6	2	1
Cc1cc(=O)[nH]c(N/N=C/c2c(C)nn(-c3ccccc3)c2Cl)n1	nt	nt	nt	nt	-11	0
O=c1c2ccccc2nc2ccc(NCc3cccs3)nn12	123	3.4*	122	-18	19	0
CN(C)c1ccc(N=Cc2nc(-c3ccccc3)oc2OC(=O)c2cccc(Cl)c2)cc1	129*	3.4*	135	-10	60*	0
Cc1ccc(Cl)cc1-n1c(SCC(=O)NCCC2=CCCCC2)nc2n[nH]c(C)c2c1=N	nt	nt	nt	nt	19	nt
C=CCn1c(N)c(C(=O)Nc2ccc(C)cc2)sc1=S	131*	1.8	-8	-10	-13	0
CCN(CC)CCCN(Cc1cc2cc3c(cc2[nH]c1=O)OCO3)C(=S)Nc1ccccc1	111	0.8	-8	10	49*	1
Nc1nc(COC(=O)c2ccc3c(c2)OCCO3)nc(Nc2ccccc2)n1	nt	nt	nt	nt	0	nt
CN(CC(=O)Nc1cc(Cl)cc(Cl)c1)Cc1cccs1	nt	nt	nt	nt	4	nt
CC[C@@]1(C(=O)OC)N[C@H](CN(C)C(=O)Nc2ccc(OC)cc2)[C@@H]2C(=O)N(C)C(=O)[C@@H]21	nt	nt	nt	nt	-1	nt
Nc1nc(-c2ccc([N+](=O)[O-])cc2)cs1	106	1.4	-22	-6	2	0
COc1cccc(C(=O)NNC(=O)c2sccc2-n2cccc2)c1	100	1.2	0	0	69*	0
COc1ccc(OC)c2sc(N3CCc4ccccc4C3)nc12	100	1.3	4	-7	7	0
CCOc1ccccc1-c1nc(-c2ccncc2)no1	96	1	0	-10	48*	0
Cc1c(C(=O)NC2CCCC2)oc2ccccc12	nt	nt	nt	nt	61*	nt
Cc1ccc(N2Cc3ccccc3C2=S)cc1	136*	6.8*	201*	-3	4	0
O=C(NC1CCCC1)c1ccc(CNc2c(N3CCOCC3)c(=O)c2=O)cc1	106	1.2	7	-4	0	1
O=S(=O)(c1ccccc1)n1cc(-c2ccccn2)c(N2CCOCC2)n1	104	1.1	213*	-17	1	1
SMILES	STAT1 activator	NF-kB expr up	APP 5'UTR act	MDM2 E3 inh	AHR act	PERK inhibitor
COc1ccccc1NC(=O)c1cc([N+](=O)[O-])ccc1NCCN1C(=O)CCC1=O	103	1.1	-2	-11	51*	0
[O-][n+]1c2cc(C(F)(F)F)ccc2c2n1CCN=C2c1ccc(Cl)cc1	nt	nt	nt	nt	63*	nt
CC(C)(C)c1ccc(S(=O)(=O)NCC(=O)Nc2ccc(-c3nc4ccccc4s3)cc2)cc1	112	1.7	18	-15	36	0
COc1ccc2o/c(=N/NC(=O)c3cccs3)c(C(N)=O)cc2c1	138*	0.61	43	-9	12	1
Cc1noc(C)c1C(=O)Nc1sc(C)c(-c2ccccc2)c1C#N	100	0.48	-5	-7	21	0
Fc1ccccc1-c1csc(=Nc2cccnc2)n1CC1CCCO1 (stereo not drawn)	99	1.1	16	0	23	0
Cc1cc(C)n(-c2nc(NCCO)c3c4c(sc3n2)CCCC4)n1	115	0.9	6	2	47*	-2
CSc1nc(O)c(/C=C2\C=Nc3ccccc32)[nH]1	121	1.5	5	-11	76*	0
CC(c1ccon1)N(C)Cc1cn[nH]c1-c1ccc(-c2ccccc2)cc1 (stereo not drawn)	118	1.3	-9	-6	61*	0
Cc1ccc(N2CN(CCc3ccccc3)CNC2=S)cc1	nt	nt	nt	-6	4	2
Cc1ccc(-c2ccc(/C=C(\C#N)C(N)=S)n2C)cc1	nt	nt	nt	-16	79*	0
CN(CC(=O)Nc1cccc(F)c1)C(=O)c1cc([N+](=O)[O-])ccc1N1CCOCC1	nt	nt	nt	nt	4	nt
O=C(N/N=C1\C/C(=N\NC(=O)c2ccncc2)c2ccccc21)c1ccncc1	84	1.1	18	-9	56*	0
COC(=O)[C@@]12CCCN1[C@H](c1ccc(-c3ccccc3)c(OC)c1)[C@H]1C(=O)N(C)C(=O)[C@H]12	nt	nt	nt	nt	0	nt
Nc1ccc2oc3ccc(N)cc3c(=O)c2c1	143*	2.1	nt	-12	-2	0
CS(=O)(=O)CCC(C(=O)OCC(=O)c1ccc(Cl)cc1)N1C(=O)c2ccccc2C1=O (stereo not drawn)	99	0.89	6	-15	3	1
COc1ccc(CC(=O)NC2CC2)cc1OC	nt	nt	nt	nt	3	nt
COc1ccc(N2C(=O)c3ccccc3NC23CCCCC3)cc1	135*	3.1	135	-24	3	1
Cc1ccccc1Nc1nc(-c2cccnc2)nc2ccccc12	90	0.41	13	0	45	1
COc1cc(/C=N/NC(=O)/C(=C\c2ccc([N+](=O)[O-])cc2)NC(=O)c2ccccc2)cc(OC)c1O	97	0.82	10	-25	14	1
Cc1nc2ccccn2c1C(=O)/C=C/c1cccc([N+](=O)[O-])c1	92	0.93	-13	-4	60*	-1
O=C(CN1CCN(C(=O)c2ccccc2F)CC1)Nc1ccc(Br)cc1	105	0.97	2	-20	56*	0
NC1=NC[C@@H](Cc2ccc(O)cc2)N1CCC12CC3CC(CC(C3)C1)C2	nt	nt	nt	nt	-1	nt
CC1=NN(C(N)=S)C(=O)C1N=Nc1ccccc1Cl (stereo not drawn)	nt	nt	nt	nt	3	nt
Cc1ccc(S(=O)(=O)c2nc(-c3ccco3)oc2SC(C)C)cc1	nt	nt	nt	nt	-2	nt
COc1ccc(C(=O)c2cc3cccc(OC)c3o2)cc1	150*	4.2*	99	-5	5	1

Screening data from PubChem BioAssay.
